Shown are actives, neighbours in structure and some others; about 3.7% of the full set was active somewhere.
procasp7 counter = procaspase-7 activators, primary screen, counter-screen for procaspase-3 activator project, biochemical, absorbance, HTS, human; Caspase-7 (Homo sapiens), P55210; recombinant procaspase-7, Ac-DEVD-pNA absorbance 405 nm; D23A/D198A/D206A triple mutant, cannot self-cleave; scale: DMSO 0, 5 µM enzyme 100; activation, % at 8.5 µM; 330,000 compounds, 0.093% hits;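 active = percent activation above the screen-wide mean plus 3 SD, cut at about 25% in these data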
Target sequence (P55210 whole entry D23A/D198A/D206A): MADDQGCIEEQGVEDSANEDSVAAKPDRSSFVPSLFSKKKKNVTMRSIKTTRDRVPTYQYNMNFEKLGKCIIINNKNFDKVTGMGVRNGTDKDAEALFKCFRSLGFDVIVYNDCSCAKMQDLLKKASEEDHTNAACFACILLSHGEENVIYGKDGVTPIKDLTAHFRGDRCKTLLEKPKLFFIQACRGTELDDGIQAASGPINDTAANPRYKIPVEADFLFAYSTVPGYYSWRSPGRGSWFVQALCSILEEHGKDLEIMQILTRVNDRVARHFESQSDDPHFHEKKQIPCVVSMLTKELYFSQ
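buffer or medium = Zinc-free HEPES/NaCl buffer, pH 7.4 | material = Procaspase-7 triple mutant (PC-7 D3A) | input = 2 µM procaspase-7 mutant as dispensed | signal = Epi-absorbance of released pNA at 405 nm, two timepoints | timing = 1 h preincubation, 2 h reaction | replicates = singlicate compound testing | evaluation = % activation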
MPTP block = mitochondrial permeability transition pore inhibitors, primary screen, biochemical, isolated mouse mitochondria, absorbance; Ca2+ swelling absorbance, 30 min; inhibition, % at 10 µM; 360,000 compounds, 1.4% hits; AID 602449, 2012;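 active = inhibition of 50% or more, scaled per plate between neutral and stimulator controls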;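 note: 0% = DMSO wells given calcium and 100% = 1 mM EGTA wells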
GRIN3A LBD mod = binders of NR3A ligand-binding domain, primary screen, biophysical, differential scanning fluorimetry, uHTS | Glutamate receptor ionotropic, NMDA 3A (GRIN3A) ligand-binding domain | NR3A LBD differential scanning fluorimetry, Tm shift; 0% = protein alone, 100% = glycine-bound protein | AID 1259313, 2017 | Tm shift relative to glycine control, % at 25 µM | 340,000 compounds, 2.5% hits;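 active = melting temperature shift of at least 10% of the positive control shift, at one fixed dose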
procasp3 activ = activators of human procaspase-3 D3A mutant, primary screen, biochemical, absorbance, PC-3 D3A mutant, single concentration | Caspase-3 (Homo sapiens), P42574 | recombinant procaspase-3 D3A, Ac-DEVD-pNA absorbance 405 nm | activation, % at 8.5 µM | 330,000 compounds, 0.11% hits;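 active = activation above the mean of all tested compounds plus 3 SD, cut at about 21% in these data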;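 note: 0% = DMSO alone and 100% = DMSO wells spiked with extra 5 µM PC-3 D3A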
Target sequence (P42574 whole entry D9A/D28A/D175A): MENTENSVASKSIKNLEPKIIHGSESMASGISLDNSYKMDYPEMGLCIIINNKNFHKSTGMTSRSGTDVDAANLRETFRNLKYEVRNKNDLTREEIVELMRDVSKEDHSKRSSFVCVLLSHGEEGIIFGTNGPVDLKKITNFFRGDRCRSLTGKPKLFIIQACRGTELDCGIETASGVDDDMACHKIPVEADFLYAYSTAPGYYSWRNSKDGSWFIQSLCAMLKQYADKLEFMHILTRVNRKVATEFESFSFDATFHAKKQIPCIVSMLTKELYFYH
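Assay system – Procaspase-3 D3A mutant, all three cleavage aspartates alanine · Controls – DMSO-only low control, 5 µM PC-3 D3A high control · Schedule – 1 h compound preincubation, 2 h substrate hydrolysis at 25 °C · Signal – 405 nm absorbance of p-nitroaniline, reads at 0 and 120 min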
aDG glyco act = activators of alpha-DG glycosylation, primary screen, uHTS, Pro5-aDG cells, AlphaScreen; alpha-DG glycosylation AlphaScreen (IIH6); 0% Pro5, 100% B10-LARGE cell signal; activation, % at 10 µM; 360,000 compounds, 0.22% hits;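 active = activation of at least 8% versus controls, or a plate z-score of at least 8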;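 note: Pro5 are CHO cells carrying HIG-tagged alpha-DG that lacks glycosylation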
* hit, by the source's call.

Screening FC(F)(F)c1cc(-c2ccccc2)nc(N2CCCCCC2)n1 returned procasp7 counter -8.1, MPTP block 7.2, GRIN3A LBD mod 10.8*, procasp3 activ -3.4 and aDG glyco act -0.1.
Oc1ccc2ccccc2c1/C=N/Nc1nnc(-c2ncc[nH]2)c2ccccc12 was read as procasp7 counter 3.7, MPTP block 11.8, GRIN3A LBD mod 21.3*, procasp3 activ 1.9 and aDG glyco act -0.2.
Screening CC(C)[C@@H](N)C(=O)N/N=C/c1ccc2nccnc2c1 returned procasp7 counter 6.0, MPTP block 0.4, GRIN3A LBD mod 11.0*, procasp3 activ -2.5 and aDG glyco act 0.0.
`CN(Cc1ccccc1)C(=O)c1csc([C@@H]2O[C@H](CO)[C@H](O)[C@H](O)[C@H]2O)n1` gave MPTP block -0.4 and aDG glyco act -0.3.
O=C1CC(N(CCc2ccccc2)C(=S)Nc2ccccc2)C(=O)N1c1ccccc1 (stereo unspecified) was read as procasp7 counter -10.8, MPTP block -24.3, GRIN3A LBD mod 16.8*, procasp3 activ -7.6 and aDG glyco act 0.2.
Screening COc1cc(/C=C(\C(=O)O)c2ccc(S(=O)(=O)N3CCCC3)s2)cc(OC)c1 returned MPTP block -3.4, GRIN3A LBD mod 1.9 and aDG glyco act 0.0.
COc1ccc(CCC(=O)OCC(=O)c2ccc(C)cc2)cc1 was read as procasp7 counter 2.2, MPTP block -0.1, GRIN3A LBD mod 56.3*, procasp3 activ -2.9 and aDG glyco act -0.2.
`COc1cccc(NC2c3ccccc3C(=O)N2Cc2ccco2)c1` (stereo unspecified) gave procasp7 counter 9.3, MPTP block 1.4, GRIN3A LBD mod -1.1, procasp3 activ -7.0 and aDG glyco act 0.0.
O=C(O[C@@H](C(=O)O)[C@@H](OC(=O)c1ccccc1)C(=O)O)c1ccccc1 was read as procasp7 counter 10.0, MPTP block 0.2, GRIN3A LBD mod 3.0, procasp3 activ 0.5 and aDG glyco act -0.1.
For Cc1ccccc1NC(=O)CSc1nc(O)cc(=O)n1C the results were procasp7 counter -3.5, MPTP block 0.7, GRIN3A LBD mod 12.5*, procasp3 activ 7.7 and aDG glyco act -0.1.
Screening CC(=O)Oc1cccc(/C=C2\Sc3ccccc3C2=O)c1 returned procasp7 counter -9.8, MPTP block 2.8, GRIN3A LBD mod 17.0*, procasp3 activ -4.5 and aDG glyco act -0.1.
Screening Cc1ccccc1COc1ccc(/C=N/NC(=O)c2nnn(-c3nonc3N)c2CN2CCC(C)CC2)cc1 returned procasp7 counter 0.7, MPTP block 1.3, GRIN3A LBD mod 87.3*, procasp3 activ 6.4 and aDG glyco act 1.5.
For CC(=O)N(CC#CCN(C(C)=O)c1ccccc1)c1ccccc1 the results were MPTP block 1.7 and aDG glyco act 0.0.
For O=C(c1ccccc1)c1nn(-c2ccccc2)c(=O)cc1C(F)(F)F the results were procasp7 counter -6.7, MPTP block 1.4, GRIN3A LBD mod 12.2*, procasp3 activ -4.6 and aDG glyco act -0.2.
COc1ccc(/C(N)=N/OC(=O)c2cccs2)cc1OC was read as procasp7 counter 1.3, MPTP block 0.4, GRIN3A LBD mod 21.8*, procasp3 activ 6.2 and aDG glyco act -0.1.
Screening NC(=O)c1ccsc1NC(=O)c1ccc(S(=O)(=O)N2CCCc3ccccc32)cc1 returned procasp7 counter 3.5, MPTP block 1.7, GRIN3A LBD mod 16.2*, procasp3 activ 1.4 and aDG glyco act 0.1.
CCOc1ccc(OCC)c(NC(=O)CN2CCN(c3cccc(C)c3C)CC2)c1 was read as procasp7 counter -1.4, MPTP block 6.9, GRIN3A LBD mod 10.6*, procasp3 activ 5.3 and aDG glyco act 0.7.
For Nc1nc(CSC(=S)N2CCN(c3ccccc3)CC2)nc(Nc2ccc(F)cc2)n1 the results were procasp7 counter 2.9, MPTP block -1.1, GRIN3A LBD mod 25.2*, procasp3 activ -7.9 and aDG glyco act 1.0.
O=S(=O)(N/N=C\c1cn(-c2ccccc2)nc1-c1ccccc1)c1ccccc1 was read as procasp7 counter 12.2, MPTP block 6.2, GRIN3A LBD mod 19.6*, procasp3 activ 6.2 and aDG glyco act -0.2.
CCOc1ccc(NS(=O)(=O)c2ccc(C(=O)N(C)CC(=O)Nc3ccccc3Br)cc2)cc1 was read as MPTP block 0.0, GRIN3A LBD mod -3.8 and aDG glyco act -0.2.
CCOc1ccccc1NC(=O)C1CCCN(S(=O)(=O)c2ccc3c(c2)C(C)(C)C(=O)N3C)C1 (stereo unspecified) was read as procasp7 counter 0.9, MPTP block -0.2, GRIN3A LBD mod -1.4, procasp3 activ 6.5 and aDG glyco act 0.1.
For Cc1nc(-c2ccccc2)sc1C(=O)NS(=O)(=O)c1ccc(CN2CCN(c3ccccc3)CC2)cc1 the results were MPTP block 2.0 and aDG glyco act 0.1.
O=C(CCc1ccccc1)NC(=S)Nc1cccc(Br)c1 was read as procasp7 counter 0.8, MPTP block 5.8, GRIN3A LBD mod 4.1, procasp3 activ -0.4 and aDG glyco act -0.1.
Oc1ccc(Cl)cc1-c1cc(-c2ccccc2)n[nH]1 was read as procasp7 counter -1.0, MPTP block 3.5, GRIN3A LBD mod 24.9*, procasp3 activ 6.1 and aDG glyco act -0.1.
Cc1cc(N2CCC(C)CC2)n2ncc(-c3ccccc3)c2n1 was read as procasp7 counter 15.7, MPTP block 4.3, GRIN3A LBD mod 12.8*, procasp3 activ 6.9 and aDG glyco act 0.9.
For O=C1COC(c2ccccc2)C2CCCCN12 (stereo unspecified) the results were procasp7 counter 1.9, MPTP block 2.5, GRIN3A LBD mod 16.4*, procasp3 activ 4.1 and aDG glyco act 0.2.
O=C(OCc1csc(-c2ccccc2)n1)c1ccc(O)cc1 was read as procasp7 counter -0.1, MPTP block 0.4, GRIN3A LBD mod 20.5*, procasp3 activ 7.1 and aDG glyco act 0.0.
Screening NNC(=O)c1ccc([N+](=O)[O-])c(CS(=O)(=O)c2ccc(Cl)cc2)c1 returned procasp7 counter 5.5, MPTP block 2.2, GRIN3A LBD mod -1.4, procasp3 activ -5.2 and aDG glyco act -0.1.
Cc1cccc(C(=O)Nc2sc(C)c(-c3ccccc3)c2C#N)c1 was read as procasp7 counter 5.1, MPTP block 1.2, GRIN3A LBD mod -3.7, procasp3 activ -1.7 and aDG glyco act 0.2.
